According to ChEMBL document CHEMBL6134766, “Design, synthesis, and evaluation of benzhydrylpiperazine-based novel dual COX-2/5-LOX inhibitors with anti-inflammatory and anti-cancer activity” (RSC Med Chem, 2025):
Activity calls are given as the source filed them. No cut-off for these calls is given here.

Experiments:
Rattus norvegicus [1] = assay: Anti-inflammatory activity in carrageenan-induced paw edema Wistar rat model assessed as decrease in TNF-alpha level in paw tissue at 10 mg/kg, po measured for 6 hrs by ELISA; type: functional, organism-based
How it was run: (§1)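 Paw tissue taken from carrageenan-edema rats dosed orally at 5, 10 or 20 mg kg−1. Tissue rinsed in PBS pH 7.4, minced, homogenized, filtered and centrifuged at 2000 rpm for 20 min at 4 °C. Supernatant assayed by ELISA for PGE2, IL-6, TNF-α and IL-10. Data as mean ± SD.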

Gastric mucosa [2] = assay: Antioxidant activity in gastric mucosal tissue in Wistar rat assessed as increase in SOD level at 10 mg/kg, po; type: functional, organism-based
How it was run: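 Gastric tissue from fasted rats (dosed orally once daily for 3 days in 0.3% Na CMC) homogenized in cold PBS pH 7.4, centrifuged 1000 rpm, 10 min, 4 °C; protein by Bradford; SOD measured in supernatant per reported procedure.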

[3] = Toxicity in fasting Wistar rat assessed as ulcer score at 10 mg/kg, po via gavage treated for 3 days consecutively by H and E staining based analysis (reference value: 0); type: organism-based; conditions: in vivo, 72 h, time 3 day
How it was run: (§2)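 Fasted rats, n = 6/group, gavaged once daily for 3 days in 0.3% Na CMC (vehicle control 0.3% CMC); killed under anaesthesia 6 h after day-3 dose; stomachs saline-washed, mucosa examined with hand lens; ulcer score, index and % ulceration by reported scoring; some stomachs formalin-fixed, H&E stained.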

[4] = Toxicity in fasting Wistar rat assessed as ulcer index at 10 mg/kg, po via gavage treated for 3 days consecutively by H and E staining based analysis (reference value: 0); type: organism-based; conditions: in vivo, 72 h, time 3 day; how it was run: as §2
Rattus norvegicus [5] = assay: Anti-inflammatory activity in carrageenan-induced paw edema Wistar rat model assessed as swelling thickness of paw at 10 mg/kg, po measured after 6 hrs by digital vernier caliper (reference value: 8.33 +/- 0.42 millimeter); type: functional
Rattus norvegicus [6] = assay: Analgesic activity in acetic acid-induced pain Wistar rat model assessed as number of writhing at 10 mg/kg, po pretreated for 30 mins followed by acetic acid treatment measured for 30 mins by writhing test (reference value: 40.33 +/- 3.01); type: functional; conditions: time 60 min, 1 h
Rattus norvegicus [7] = assay: Anti-inflammatory activity in carrageenan-induced paw edema Wistar rat model assessed as swelling thickness of paw at 10 mg/kg, po measured after 2 hrs by digital vernier caliper (reference value: 8.65 +/- 0.53 millimeter); type: functional
Gastric mucosa [8] = assay: Antioxidant activity in gastric mucosal tissue in Wistar rat assessed as decrease in nitrite level at 10 mg/kg, po; type: functional, organism-based
How it was run: (§3)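 Fasted rats (n = 6/group) gavaged once daily for 3 days in 0.3% Na CMC and sacrificed 6 h after the final dose. Randomly chosen stomachs homogenized in cold PBS pH 7.4 and centrifuged at 1000 rpm for 10 min at 4 °C. Supernatant protein measured by Bradford assay; GSH and nitrate then measured by reported methods.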

Rattus norvegicus [9] = assay: Anti-inflammatory activity in carrageenan-induced paw edema Wistar rat model assessed as swelling thickness of paw at 10 mg/kg, po measured after 3 hrs by digital vernier caliper (reference value: 8.56 +/- 0.45 millimeter); type: functional
[10] = Toxicity in Wistar rat assessed as change in serum AST level at 10 mg/kg, po; type: organism-based; conditions: in vivo
How it was run: (§4)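 Rats dosed orally in 0.3% Na CMC; retro-orbital blood clotted at room temperature, serum separated at 2000 rpm, 20 min, 4 °C; ALT, AST, creatinine and urea by commercial kits; n = 6 per group, mean ± SD; Tukey test after repeated-measures one-way ANOVA.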

[11] = Toxicity in Wistar rat assessed as change in serum urea level at 10 mg/kg, po; type: organism-based; conditions: in vivo; how it was run: as §4
Rattus norvegicus [12] = assay: Anti-inflammatory activity in carrageenan-induced paw edema Wistar rat model assessed as swelling thickness of paw at 10 mg/kg, po measured after 5 hrs by digital vernier caliper (reference value: 8.47 +/- 0.32 millimeter); type: functional
[13] = Toxicity in fasting Wistar rat assessed as ulceration at 10 mg/kg, po via gavage treated for 3 days consecutively by H and E staining based analysis (reference value: 0 %); type: organism-based; conditions: in vivo, 72 h, time 3 day; how it was run: as §2
Rattus norvegicus [14] = assay: Anti-inflammatory activity in carrageenan-induced paw edema Wistar rat model assessed as swelling thickness of paw at 10 mg/kg, po measured immediately by digital vernier caliper (reference value: 3.48 +/- 0.21 millimeter); type: functional
[15] = Toxicity in Wistar rat assessed as change in serum ALT level at 10 mg/kg, po; type: organism-based; conditions: in vivo; how it was run: as §4
Rattus norvegicus [16] = assay: Anti-inflammatory activity in carrageenan-induced paw edema Wistar rat model assessed as swelling thickness of paw at 10 mg/kg, po measured after 4 hrs by digital vernier caliper (reference value: 8.36 +/- 0.78 millimeter); type: functional
[17] = Toxicity in Wistar rat assessed as change in serum creatinine level at 10 mg/kg, po; type: organism-based; conditions: in vivo; how it was run: as §4
Gastric mucosa [18] = assay: Antioxidant activity in gastric mucosal tissue in Wistar rat assessed as increase in GSH level at 10 mg/kg, po; type: functional, organism-based; how it was run: as §3
Rattus norvegicus [19] = assay: Anti-inflammatory activity in carrageenan-induced paw edema Wistar rat model assessed as increase in IL-10 level in paw tissue at 10 mg/kg, po measured for 6 hrs by ELISA; type: functional, organism-based; how it was run: as §1
Rattus norvegicus [20] = assay: Anti-inflammatory activity in carrageenan-induced paw edema Wistar rat model assessed as swelling thickness of paw at 10 mg/kg, po measured after 1 hr by digital vernier caliper (reference value: 8.47 +/- 0.25 millimeter); type: functional
Rattus norvegicus [21] = assay: Anti-inflammatory activity in carrageenan-induced paw edema Wistar rat model assessed as decrease in IL-6 level in paw tissue at 10 mg/kg, po measured for 6 hrs by ELISA; type: functional, organism-based; how it was run: as §1

With `COc1ccc2c(c1)c(CC(=O)O)c(C)n2C(=O)c1ccc(Cl)cc1` [INDOMETHACIN] the Activity (Rattus norvegicus [1]) was “Active”, the Activity (Gastric mucosa [2]) was “Active” and the Activity [3] was 3.041. It also gave a UI [4] of 304.16, an Activity (Rattus norvegicus [5]) of 3.29 mm and an Activity (Rattus norvegicus [6]) of 16.5. The Activity (Rattus norvegicus [7]) was 3.73 mm, the Activity (Gastric mucosa [8]) was “Active” and the Activity (Rattus norvegicus [9]) was 3.38 mm. For the same molecule, the Activity [10] was “Toxic”, the Activity [11] was “Toxic” and the Activity (Rattus norvegicus [12]) was 3.17 mm. The Activity [13] was 100%, the Activity (Rattus norvegicus [14]) was 3.37 mm and the Activity [15] was “Toxic”. The Activity (Rattus norvegicus [16]) was 3.14 mm, the Activity [17] was “Toxic” and the Activity (Gastric mucosa [18]) was “Active”. The Activity (Rattus norvegicus [19]) was “Active”, the Activity (Rattus norvegicus [20]) was 3.74 mm and the Activity (Rattus norvegicus [21]) was “Active”.
